The record followed here is ChEMBL document CHEMBL1141722, “Antioxidative and thrombolytic TMP nitrone for treatment of ischemic stroke” (2008).

Structures are written as SMILES. Calls of active or inactive are those of the source. The calls are words filed in the database; no cut-off is given here.

What all share (format): functional
Assay [1] is described as follows: Antioxidant activity assessed as inhibition of ROS-induced linoleic acid peroxidation at 2 mM after 15 mins at 100 degC by modified TBARS assay relative to control. An outline of the steps:
(§1)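 Linoleic acid (1.5% in ethanol) diluted with twofold 200 mM PBS, pH 7.4, then incubated with 2.5 mM FeSO4 (0.2 mL) and test sample at 37 °C for 30 min. The reaction was stopped with 10% TCA and 0.67% TBA, then boiled 15 min. The MDA–TBA adduct in the supernatant was read at 532 nm. % inhibition = [(A−A1)/A]×100 versus control absorbance.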

Assay [2] in a line: Antioxidant activity assessed as inhibition of ROS-induced linoleic acid peroxidation at 1 mM after 15 mins at 100 degC by modified TBARS assay relative to control. The method, boiled down:
as §1

The subject of assay [3] is Rattus norvegicus. Nature of the assay: Neuroprotective effect against middle cerebral artery occlusion-induced focal cerebral ischemia in Sprague-Dawley rat assessed as reduction in infarct area at 50 mg/kg, ip administered 1 hr after MCA occlusion measured after 24 hrs of reperfusion by TTC staining relative to control. Further details: scale not given: the % may be the effect or the level left. To be noted: route intraperitoneal. The method, boiled down: (§2)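 Female Sprague-Dawley rats (210–240 g) under chloral hydrate (400 mg/kg ip) underwent 2 h transient proximal MCA occlusion by intraluminal suture, then reperfusion. Drug or saline was given ip 1 h after occlusion. After 24 h of reperfusion, 2-mm brain slices were stained with 0.5% TTC for 30 min at 37 °C. Infarct area was expressed as % of total section area. Single-tail Student's t-test versus control.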

Assay [4] concerns Rattus norvegicus. Nature of the assay: Antithrombotic activity in rat venous thrombosis model assessed as inhibition of thrombus formation at 1.2 mg/kg.
Assay [5] concerns Platelet. Nature of the assay: Inhibition of ADP-induced New Zealand rabbit platelet aggregation at 2 mM treated for 1 min prior to ADP challenge by turbidimetric method relative to control. To be noted: Oryctolagus cuniculus. The method, boiled down: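 New Zealand rabbit blood was anticoagulated with 3.8% citrate (9:1), and PRP was taken by centrifugation. PRP was pre-warmed at 37 °C for 1 min, then drug was added to 2 mM final. After 1 min of stirring, ADP (10 µM) was added and the reaction ran 4 min. Maximum change in light transmission was recorded turbidimetrically and expressed as % of drug-free control.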

Assay [6] concerns Rattus norvegicus. Nature of the assay: Antithrombotic activity in Sprague-Dawley rat venous thrombus model assessed as inhibition of thrombus formation at 2 mg/kg, iv administered 2 hrs after ligation measured after 24 hrs relative to control.
Assay [7] can be described thus: Neuroprotective effect against H202-induced Sprague-Dawley rat cortical neuron injury assessed as cell viability up to 1 mM treated 30 mins before H202 challenge measured after 24 hrs by MTT assay. To be noted: Cortical neurone. The method, boiled down:
(§3)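 Cortices from 1–3-day-old Sprague–Dawley rats were digested with 0.25% […] at 37 °C, and cells were plated at 9×10^4/well in DMEM/10% FBS for 24 h plus 12 h. Drugs were added 30 min before 0.5 mM H2O2, then incubated 24 h at 37 °C, 5% CO2. Viability was measured by MTT 4 h, DMSO solubilization, A570, as % of untreated/saline control. Means ± SEM of three independent experiments.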
(Tetrazolium assays rely on reduction of a dye to a coloured formazan, in cell work by metabolically active cells.)

In assay [8] the test system is Rattus norvegicus. Nature of the assay: Neuroprotective effect against middle cerebral artery occlusion-induced focal cerebral ischemia in Sprague-Dawley rat assessed as reduction in infarct area at 65 mg/kg, ip administered 1 hr after MCA occlusion measured after 24 hrs of reperfusion by TTC staining relative to control. Further details: scale not given: the % may be the effect or the level left. To be noted: route intraperitoneal. The method, boiled down:
as §2

The nature of assay [9]: Neuroprotective effect against H202-induced Sprague-Dawley rat cortical neuron injury assessed as cell viability at 1 to 1000 uM treated 30 mins before H202 challenge measured after 24 hrs by MTT assay. To be noted: Cortical neurone. The method, boiled down:
as §3

Assay [10] relates to Rattus norvegicus. Description: Antithrombotic activity in Sprague-Dawley rat venous thrombus model assessed as inhibition of thrombus formation at 3.25 mg/kg, iv administered 2 hrs after ligation measured after 24 hrs relative to control.
The nature of assay [11]: Neuroprotective effect against H202-induced Sprague-Dawley rat cortical neuron injury assessed as cell viability at 1 mM treated 30 mins before H202 challenge measured after 24 hrs by MTT assay relative to control. To be noted: Cortical neurone. The method, boiled down:
as §3

Assay [12] relates to Rattus norvegicus. Nature of the assay: Neuroprotective effect against middle cerebral artery occlusion-induced focal cerebral ischemia in Sprague-Dawley rat assessed as reduction in infarct area at 80 mg/kg, ip administered 1 hr after MCA occlusion measured after 24 hrs of reperfusion by TTC staining relative to control. Further details: scale not given: the % may be the effect or the level left. To be noted: route intraperitoneal. The method, boiled down:
as §2

Assay [13] in a line: Neuroprotective effect against H202-induced Sprague-Dawley rat cortical neuron injury assessed as cell viability at 100 uM treated 30 mins before H202 challenge measured after 24 hrs by MTT assay. To be noted: Cortical neurone. An outline of the steps:
as §3

Assay [14] relates to Rattus norvegicus. Description: Neuroprotective effect against middle cerebral artery occlusion-induced focal cerebral ischemia in Sprague-Dawley rat assessed as reduction in infarct area at 62 mg/kg, ip administered 1 hr after MCA occlusion measured after 24 hrs of reperfusion by TTC staining relative to control. To be noted: route intraperitoneal. Further details: scale not given: the % may be the effect or the level left. An outline of the steps: as §2

One may read the inhibition as the drop in the measured response relative to a control, in per cent. By inhibition in vivo is commonly meant the share of the control response that was lost under treatment.

For `Cc1nc(C)c(C)nc1C` [LIGUSTRAZINE], the inhibition in assay [1] is 9%; in assay [2], 6.6%. The Activity in [3] amounted to 46.3%. The inhibition in vivo at 1.2 mg/kg in [4] is 50%. In [5], at 2000 µM the inhibition was 36.2%. Further, in [6], the inhibition in vivo at 2 mg/kg was 71.2%. Also, the outcome in [7] was inactive.

As for `CC(C)(C)/[N+]([O-])=C/c1ccccc1`, the figures for the inhibition in assay [1] and in [2] were 25.1% and 15.8%, respectively. For the same compound, the inhibition at 2000 µM in assay [5] was found to be 33.9%. Moreover, the Activity in assay [8] was 31.1%. Moreover, in assay [7], the result was inactive.

Regarding `Cc1nc(C)c(/C=[N+](\[O-])C(C)(C)C)nc1C`, the outcome in assay [9] was Active. The inhibition is 40% in assay [1] and 13.7% in assay [2]. In addition, the inhibition in vivo at 3.25 mg/kg in [10] is 57.6%. Moreover, the Activity in [11] worked out at 96%; in assay [12] it was 56.3%. In assay [5], this compound gave an inhibition at 2000 µM of 30%.

Turning to `CC1=NN(c2ccccc2)C(=O)C1` [EDARAVONE], the inhibition in assay [1] is 43.7%; in assay [2], 37.9%. Also, the result in assay [13] was Active. The Activity in assay [11] turned out to be 82%; in assay [14] it was 52.5%. Also, 2000 µM produced 32.4% inhibition in [5].

For the compound `O=C1O[C@H]([C@@H](O)CO)C(O)=C1O`, the values for the inhibition in assay [1] and in assay [2] were 53.2% and 43.3%, respectively.

For `CC(=O)Oc1ccccc1C(=O)O` [ASPIRIN], the inhibition at 2000 µM in [5] worked out at 24.8%.
